From ChEMBL document CHEMBL1789904, “Imaging of Plasmodium liver stages to drive next-generation antimalarial drug discovery” (Science, 2011)

System: Plasmodium yoelii
Assay: NOVARTIS: Antimalarial liver stage activity measured as reduction in Plasmodium yoelii schizont area in HepG2-A16-CD81 cells by immuno-fluorescence, and median schizont size at 10uM compound concentration
Assay type: functional, organism-based
Details: for IC50: Plasmodium yoelii, HepG2-A16-CD81
In short: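 Host and parasite nuclei stained with Hoechst 33342, parasites with αPyHSP70 antibody; 25 images per well by high-content imaging; median parasite (schizont) area measured by automated image analysis, ~50 schizonts per experiment, two or more independent experiments.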

Row | SMILES | Schizont size [um] | IC50 [nM]
1 | COC(=O)C1=C(C)NC2=C(C(=O)CC(c3ccccc3Cl)C2)C1c1ccc([N+](=O)[O-])cc1 (stereo unspecified) | 61.06 | 842
2 | Cc1ccc(-n2c(-c3ccccc3)cc(C=NNC(=O)c3cccc(O)c3)c2-c2ccccc2)cc1 | 26.72 | 20.2
3 | CCCCSCC(O)CN1CCCCC1 (stereo unspecified) | 191.22 | > 10000
4 | Cc1cc(NC(c2cccc(Br)c2)c2ccc3cccnc3c2O)no1 (stereo unspecified) | 16.28 | 147
5 | Cc1oc2c(c1C(=O)NCC1CCCO1)C(=O)c1ccccc1C2=O (stereo unspecified) | 21.4 | 189
6 | CC(=O)N(C1=C(N2CCOCC2)C(=O)c2ccccc2C1=O)c1ccc(I)cc1 | 50.1 | 602
7 | Cc1ccc2nc3nc4c(C)cccc4c(N)c3cc2c1 | 22.23 | 47.4
8 | OC1=C2C(=Nc3ccccc3SC2c2ccc(Br)cc2)c2ccccc21 (stereo unspecified) | 34.03 | 327
9 | O=c1c2c([nH]c3ccccc13)CCCCCC2 | 42.48 | 727
10 | Cl.Nc1ccc(N2CCCCCC2)cc1 | 77.66 | 1950
11 | CCN(CC)c1ccc(N=Cc2ccc(Sc3nc4ccccc4s3)o2)cc1 | 152.6 | > 10000
12 | Cc1ccc(Nc2nc3c(N)nnc(N)c3nc2Nc2ccc(C)cc2)cc1 | 50.31 | 488
13 | COc1ccc(C2CC(=O)C3=C(C2)NC(C)=C(C(=O)OC2CCCC2)C3c2ccc([N+](=O)[O-])cc2)cc1OC (stereo unspecified) | 103.85 | 3920
14 | N=c1c2c(n(Cc3ccc(Cl)cc3)c3c1CCC3)CCC2 | 32.57 | 91.1
15 | Cc1cccc(N2C(N)=NC(N)=NC2(C)C)c1.Cl | 38.51 | 4.25
16 | COc1ccc(C(c2ccc(N(C)C)cc2)c2ccc(N(C)C)cc2)cc1 | 172.95 | > 10000
17 | CCCCc1c(C)nc2c(OC)cccc2c1O | 42.59 | 561
18 | Nc1ccc(-c2nc3cc(Oc4ccc(Oc5ccc6[nH]c(-c7ccc(N)cc7)nc6c5)cc4)ccc3[nH]2)cc1 | 116.48 | 319
19 | COc1ccc(C2CC(=O)C3=C(C2)NC(C)=C(C(=O)OC2CCCC2)C3c2cccc(C)c2)cc1OC (stereo unspecified) | 66.8 | 779

Row | SMILES | Schizont size [um] | IC50 [nM]
20 | O=C(NC1CC1)c1ccc(CSCc2ccccc2Cl)o1 | 26.09 | 140
21 | CCCCNC(=O)C(CC)Sc1nnc(-c2ccc(C)cc2)c(-c2ccc(C)cc2)n1 (stereo unspecified) | 31 | 291
22 | CCC(/C=C1\Sc2ccc(OC)cc2N1CCCS(=O)(=O)O)=C\c1sc2ccc(OC)cc2[n+]1CCCS(=O)(=O)O | 18.06 | 11.2
23 | CCN1C=C(c2ccc(C)cc2)S/C1=C\c1sc2ccccc2[n+]1C | 37.89 | 4.5
24 | CCc1nc(N)nc(N)c1-c1ccc(Cl)cc1 [PYRIMETHAMINE] | 37.58 | 2.15
25 | Cc1ccc(-c2cn3c([n+]2-c2ccccc2)SCC3)cc1.[Br-] | 62.52 | 1090
26 | Oc1c2c(nc3cc(-c4ccc(Br)cc4)nn13)CCCC2 |  | 499
27 | CCOC(=O)c1ccc(NC(=O)CSc2nc(NCc3ccccc3)c3ccccc3n2)cc1 | 69.2 | 38.1
28 | CCN(CC)CCCN(Cc1cc2cc(OC)c(OC)cc2[nH]c1=O)C(=S)Nc1cccc(Cl)c1 | 60.54 | 162
29 | Cc1nc2cc(-c3ccc(I)cc3)nn2c(O)c1C | 35.28 | 118
30 | CC(=O)N(C)C1=C(N2CCOCC2)C(=O)c2ccccc2C1=O | 38.72 | 229
31 | CCCCCCOc1ccc(C(C)=NNC2=NCCN2)cc1[N+](=O)[O-] | 60.96 | 784
32 | Clc1ncnc2ncn(Cc3ccccc3)c12 | 220.34 | > 10000
33 | c1ccc2cc3c(N4CCN(CCN5CCN(c6ccnc7cc8ccccc8cc67)CC5)CC4)ccnc3cc2c1 | 135.69 | 2910
34 | Cc1ccc2cc(C)c(Nc3ccc(Cl)cc3)nc2c1 | 42.06 | 148
35 | O=c1c2c([nH]c3ccccc13)CCCC2 | 39.45 | 500
36 | CC(=O)N(C1=C(N(C)C)C(=O)c2ccccc2C1=O)c1ccc(F)cc1 | 23.8 | 57.3
37 | CCCCCCOc1ccc(NC(=O)c2cccs2)cc1 | 27.87 | 139
38 | CCC(=O)NC(c1ccccc1Cl)c1cc(Cl)c2cccnc2c1O (stereo unspecified) | 55.11 | 1010

Row | SMILES | Schizont size [um] | IC50 [nM]
39 | CCN(CC)CCN(Cc1cc2ccc(C)cc2[nH]c1=O)C(=S)NC(C)c1ccccc1 (stereo unspecified) | 66.17 | 883
40 | Cc1nc2ccc(Br)cc2c(O)c1CC(C)C | 30.79 | 244
41 | Cc1nc([P+](c2ccccc2)(c2ccccc2)c2ccccc2)c(N2CCCCC2)o1 | 25.57 | 82.4
42 | CC[C@H]1CN2CCc3cc(OC)c(OC)cc3[C@@H]2C[C@@H]1C[C@H]1NCCc2cc(OC)c(OC)cc21 [EMETINE] | 26.51 | 7.49
43 | CCOC(=O)C1(CC)CC(C)(C(=O)C[n+]2cccc(Br)c2)OC1=O.[Br-] (stereo unspecified) | 178.59 | > 10000
44 | COC(=O)c1ccc(C2C3=C(O)CC(c4ccco4)CC3=Nc3ccccc3N2C(=O)c2ccccc2)cc1 (stereo unspecified) | 140.38 | > 4780
45 | O=C(c1cccc(Cl)c1)N1CCN(c2ccc([N+](=O)[O-])c(NC3CC3)c2)CC1 | 102.71 | 3200
46 | CC(=O)N(C)C1=C(N2CCCC2)C(=O)c2ccccc2C1=O | 123.79 | 4950
47 | CCN(CC)CCCNc1nc2cc(OC)c(OC)cc2c2nc(-c3ccccc3)nn12 | 52.61 | 327
48 | CC1(C)N=C(N)N=C(N)N1c1ccc(Cl)cc1.Cl [CHLORCYCLOGUANIL HYDROCHLORIDE] | 33.09 | 2.56
49 | Fc1ccc(Nc2nc(NCc3ccccc3)c3ccccc3n2)cc1 | 154.58 | 3790
50 | CN(C)c1ccc(C(=Cc2cc(-c3ccccc3)cc(-c3ccccc3)[o+]2)c2ccc(N(C)C)cc2)cc1 | 26.72 | 51.9
51 | COc1cc(C(=O)NCCc2ccccn2)ccc1OC1CCN(CC(c2ccccc2)c2ccccc2)CC1 |  | 1280
52 | COc1ccc(NC(=O)COc2ccccc2C(C)C)c(OC)c1 | 202.59 | > 10000
53 | CCCCCc1ccc(OCCCC[n+]2cccc(C)c2)c(CCCCC)c1.[Cl-] | 23.48 | 34.6
54 | CC(C)(C)c1ccc(Oc2ccc(N3C(=O)C4CC=CCC4C3=O)cc2)cc1 (stereo unspecified) | 180.99 | > 10000
55 | Cc1cc(N)c2ccccc2[n+]1CCCCCCCCCC[n+]1c(C)cc(N)c2ccccc21.[Cl-].[Cl-] [DEQUALINIUM CHLORIDE] | 40.29 | 566
56 | CC[n+]1c(C=C2C=CN(C)C=C2)ccc2cc(C)ccc21.[I-] | 25.57 | 170
57 | Cc1nc2ccc(NC(=O)C3CC3)cc2c(=O)n1Cc1ccc(Cl)cc1 |  | > 10000
